The text below walks through data of ChEMBL document CHEMBL4414563, “Pyrimidine Nucleosides from Streptomyces sp. SSA28” (J Nat Prod, 2019).

pIC50: −log10 of the molar value. Structures can show the parent of a compound that is named as a salt.

The test system of this assay is HCT-116. Nature of the assay: Cytotoxicity against human HCT116 cells assessed as reduction in cell viability after 24 hrs by SRB assay. The format is functional, cell-based. The following applies: HCT-116, 24 h. The method in brief:
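Human colon cancer HCT-116 cells, read out by sulforhodamine B (SRB) staining, with adriamycin as the positive control.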
What is called pIC50 is the negative decadic logarithm of the IC50, by convention in mol/L. As for `CC(C)/C=C/C(=O)Nc1ccn([C@H]2CC[C@H](O[C@H]3O[C@H](C)[C@@H](N(C)C)[C@H](O)[C@H]3O)[C@@H](C)O2)c(=O)n1`, the pIC50 is 6.11.

`CC(C)C(=O)Nc1ccc(C(=O)Nc2ccn([C@H]3CC[C@H](O[C@H]4O[C@H](C)[C@@H](N(C)C)[C@H](O)[C@H]4O)[C@@H](C)O3)c(=O)n2)cc1`: the pIC50 was 5.18.

Turning to `C[C@H]1O[C@@H](n2ccc(NC(=O)Cc3ccccc3)nc2=O)CC[C@@H]1O`, the pIC50 is less than 4.70.

As for `CCC(C)/C=C/C(=O)Nc1ccn([C@H]2CC[C@H](O[C@H]3O[C@H](C)[C@@H](N(C)C)[C@H](O)[C@H]3O)[C@@H](C)O2)c(=O)n1` (some centres not stated), the pIC50 was 6.05.

For `CC(C)=CC(=O)Nc1ccn([C@H]2C[C@@H](O)[C@H](O)[C@@H](C)O2)c(=O)n1`, the pIC50 is less than 4.70.

Consider `CC(C)CC(=O)Nc1ccn([C@H]2CC[C@H](O[C@H]3O[C@H](C)[C@@H](N(C)C)[C@H](O)[C@H]3O)[C@@H](C)O2)c(=O)n1`, for which the pIC50 is 5.67.

In the case of `CC(C)/C=C/C(=O)Nc1ccn([C@H]2CC[C@H](O)[C@@H](C)O2)c(=O)n1`, the pIC50 is less than 4.70.

On to `C[C@H]1O[C@@H](n2ccc(NC(=O)CC(C)(C)O)nc2=O)CC[C@@H]1O`, for which the pIC50 was less than 4.70.

Regarding `CC(=O)C(C)Nc1ccc(C(=O)Nc2ccn([C@H]3CC[C@H](O)[C@@H](C)O3)c(=O)n2)cc1` (some centres not stated), the pIC50 is less than 4.70.

In the case of `CC(C)=CCC(=O)Nc1ccn([C@H]2CC[C@H](O)[C@@H](C)O2)c(=O)n1`, the negative-log IC50 (pIC50) is less than 4.70.

As to `CC(C)CCC(=O)Nc1ccn([C@H]2CC[C@H](O)[C@@H](C)O2)c(=O)n1`, the pIC50 is less than 4.70.

Regarding `CC(C)C(=O)Nc1ccn([C@H]2CC[C@H](O)[C@@H](C)O2)c(=O)n1`, the pIC50 is less than 4.70.

Take `CCC(=O)Nc1ccn([C@H]2CC[C@H](O)[C@@H](C)O2)c(=O)n1`: the pIC50 was less than 4.70.

With `CC(C)CCC(=O)Nc1ccn([C@H]2CC[C@H](O[C@H]3O[C@H](C)[C@@H](N(C)C)[C@H](O)[C@H]3O)[C@@H](C)O2)c(=O)n1`, the pIC50 is 6.41.

`CC(=O)Nc1ccn([C@H]2CC[C@H](O)[C@@H](C)O2)c(=O)n1`: the negative-log IC50 (pIC50) was less than 4.70.

On to `C/C=C(\C)C(=O)Nc1ccn([C@H]2CC[C@H](O[C@H]3O[C@H](C)[C@@H](N(C)C)[C@H](O)[C@H]3O)[C@@H](C)O2)c(=O)n1`, for which the pIC50 was 5.19.

As to `COc1cccc2c1C(=O)c1c(O)c3c(c(O)c1C2=O)C[C@@](O)(C(=O)CO)C[C@@H]3O[C@H]1C[C@H](N)[C@H](O)[C@H](C)O1` [DOXORUBICIN HYDROCHLORIDE], the pIC50 was 7.22.
